Reference: ChEMBL document CHEMBL1671797, “Lipophilic derivatives of leu-enkephalinamide: in vitro permeability, stability and in vivo nasal delivery” (Bioorg Med Chem, 2011)
Non-standard residues stand in square brackets, D forms with d. Residues, ends and D or L forms follow the SMILES beside them. Gly(decyl) = CCCCCCCCCC[C@H](N)C(=O)O; Aoc(2) = CCCCCC[C@H](N)C(=O)O

Legend:
[1] = Drug level in Sprague-Dawley rat olfactory bulb at 1 mg/kg, intranasal after 10 mins by LC-MS/MS analysis; assay type: ADME, organism-based; set-up: dose 1 mg/kg; conditions: inhaled or intranasal, read-out: Drug uptake
In short: (§1)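 Male Sprague–Dawley rats (450–530 g, n = 4; 2 PBS controls) under xylazine/tiletamine–zolazepam anaesthesia. Dose given as 50 µL suspension in PBS pH 7.4 through a tube inserted 15 mm into the nasal cavity. CO2 euthanasia at 10 min. Tissues and blood homogenised or diluted in cold PBS, sonicated, acetonitrile-precipitated. Quantified against standards made in brain-homogenate matrix.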

[2] = Drug level in Sprague-Dawley rat brain at 1 mg/kg, intranasal after 10 mins by LC-MS/MS analysis; assay type: ADME, organism-based; set-up: dose 1 mg/kg; conditions: inhaled or intranasal, read-out: Drug uptake; in short: as §1
[3] = Drug level in Sprague-Dawley rat blood at 1 mg/kg, intranasal after 10 mins by LC-MS/MS analysis; assay type: ADME, organism-based; set-up: dose 1 mg/kg; conditions: whole blood, inhaled or intranasal; in short: as §1
[4] = Stability of the compound in human plasma assessed as half life by HPLC analysis; assay type: ADME, cell-free
In short: (§2)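 Compound at 1 mg/mL in PBS mixed 1:1 with human plasma from healthy volunteers at 37 °C. Aliquots taken at set times, put on ice, proteins precipitated with acetonitrile, spun 10,000 rpm 10 min. Supernatant run on C18 RP-HPLC (water/acetonitrile/TFA gradient), detection at 214 nm. Percent of initial peptide remaining plotted against time.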

[5] = tested on: Plasma; experiment: Stability of the compound in human plasma assessed as degradation by HPLC analysis; assay type: ADME, cell-free; in short: as §2
[6] = Stability of the compound in human Caco2 cell homogenate assessed as half life by LC-MS/MS analysis; assay type: ADME, Colon; conditions: Caco-2 cell homogenate
In short: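 Confluent Caco-2 cells (21–28 days) rinsed, sonicated, spun 2000 rpm 5 min; supernatant adjusted to 0.5 mg/mL protein. Homogenate mixed 1:1 with 200 µM compound in HBSS/HEPES. Sampled at 5–120 min, quenched with TFA-acidified water (pH 1–2). Endomorphin-1 run as enzyme-activity control. t1/2 by one-phase decay fit; 4 wells, ≥3 independent experiments.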

[7] = Apparent permeability across human Caco2 cells by LC-MS/MS analysis; assay type: ADME, cell-based; conditions: Caco-2
In short: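 Caco-2 cells (passage 25–35, DMEM with 10% FBS, 1% NEAA) grown 21–28 days on 0.4 µm polycarbonate Transwell inserts; TEER 2.5–5 kΩ/cm2 before use. Rinsed with EDTA/DPBS then HBSS/25 mM HEPES pH 7.4, equilibrated 30 min at 37 °C. 200 µM apical dose; basolateral sampling at 30, 90, 120, 150 min. Papp from steady-state flux; 4 wells/experiment, ≥3 experiments; 14C mannitol control.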

[8] = tested on: Plasma; experiment: Stability of the compound in human plasma by HPLC analysis; assay type: ADME, cell-free; in short: as §2

| Compound | half-life [6] | Papp [7] | other results |
| --- | --- | --- | --- |
| CCCCCC[C@@H](N)C(=O)N[C@@H](Cc1ccc(O)cc1)C(=O)NCC(=O)NCC(=O)N[C@@H](Cc1ccccc1)C(=O)N[C@@H](CC(C)C)C(N)=O | – | – | Stability [8]: Stable |
| CCCCCCCCCC[C@H](NC(=O)[C@H](CC(C)C)NC(=O)[C@H](Cc1ccccc1)NC(=O)CNC(=O)CNC(=O)[C@H](Cc1ccc(O)cc1)NC(C)=O)C(N)=O (Ac-YGGFL[Gly(decyl)]-NH2) | 18.4 min | – | – |
| CCCCCCCCCC[C@H](NC(C)=O)C(=O)N[C@@H](Cc1ccc(O)cc1)C(=O)NCC(=O)NCC(=O)N[C@@H](Cc1ccccc1)C(=O)N[C@@H](CC(C)C)C(N)=O (Ac-[Gly(decyl)]YGGFL-NH2) | 27 min | – | – |
| CCCCCC[C@H](NC(=O)[C@H](CC(C)C)NC(=O)[C@H](Cc1ccccc1)NC(=O)CNC(=O)CNC(=O)[C@@H](N)Cc1ccc(O)cc1)C(N)=O (H-YGGFL[Aoc(2)]-NH2) | 5.4 min | 0.00477 ×10⁻⁶ cm/s | – |
| CCCCCCCCCC[C@H](NC(=O)[C@H](CC(C)C)NC(=O)[C@H](Cc1ccccc1)NC(=O)CNC(=O)CNC(=O)[C@@H](N)Cc1ccc(O)cc1)C(N)=O (H-YGGFL[Gly(decyl)]-NH2) | 16.4 min | – | – |
| CC(C)C[C@H](NC(=O)[C@H](Cc1ccccc1)NC(=O)CNC(=O)CNC(=O)[C@@H](N)Cc1ccc(O)cc1)C(=O)O [ENKEPHALIN] | – | 0.31 ×10⁻⁶ cm/s | – |

Continued, in another order:

| half-life [6] | Papp [7] | Compound | other results |
| --- | --- | --- | --- |
| 31.7 min | 2.51 ×10⁻⁶ cm/s | CCCCCC[C@H](N)C(=O)N[C@@H](Cc1ccc(O)cc1)C(=O)NCC(=O)NCC(=O)N[C@@H](Cc1ccccc1)C(=O)N[C@@H](CC(C)C)C(N)=O | concentration at 10 min [1]: 59 nM; concentration at 10 min [2]: 13.5 nM; concentration at 10 min [3]: 6.53 nM; half-life [4]: 8.9 min; Stability [5]: Unstable |
| 13.8 min | 0.763 ×10⁻⁶ cm/s | CCCCCC[C@H](NC(=O)[C@H](CC(C)C)NC(=O)[C@H](Cc1ccccc1)NC(=O)CNC(=O)CNC(=O)[C@H](Cc1ccc(O)cc1)NC(C)=O)C(N)=O (Ac-YGGFL[Aoc(2)]-NH2) | – |
| 83 min | 1.06 ×10⁻⁶ cm/s | CCCCCC[C@H](NC(C)=O)C(=O)N[C@@H](Cc1ccc(O)cc1)C(=O)NCC(=O)NCC(=O)N[C@@H](Cc1ccccc1)C(=O)N[C@@H](CC(C)C)C(N)=O (Ac-[Aoc(2)]YGGFL-NH2) | – |
| 14.7 min | 2.43 ×10⁻⁶ cm/s | CCCCCCCCCC[C@H](N)C(=O)N[C@@H](Cc1ccc(O)cc1)C(=O)NCC(=O)NCC(=O)N[C@@H](Cc1ccccc1)C(=O)N[C@@H](CC(C)C)C(N)=O (H-[Gly(decyl)]YGGFL-NH2) | – |
